Measured values collected from several papers.
Lines come from different studies, so protocols differ.
Organism: Plasmodium falciparum
Observed: parasite growth
Technique: SYBR Green

SMILES | strain | tested at | time | setting | endpoint | result
O=C1c2[nH]cc3c2C(=NCC3)c2c(-c3ccc(O)cc3)c[nH]c21 | 3D7 | – | – | blood stage | IC50 | 2090 nM
CCN(CC)CCCC(C)Nc1ccnc2cc(Cl)ccc12 (stereo not shown) | DD2 | – | – | drug-resistant strain, blood stage | IC50 | 848 nM
C[N+]1=C2C=C(N)C(=O)c3[nH]cc(c32)CC1 | 3D7 | – | – | blood stage | IC50 | 196 nM
COc1ccc(C2CC3=C(C(=O)O2)C(c2ccccc2Cl)C(C(=O)OC(C)(C)C)=C(C)N3)cc1OC (mixture of isomers) | 3D7 | – | 72 h | blood stage | EC50 | > 13000 nM
CCCCCNC[C@H](O)c1cc(Cl)cc2c1-c1ccc(Cl)cc1C2 | W2 | – | 48 h | drug-resistant strain, blood stage | IC50 | 3.7 nM
CC(C)C[C@@H](C=O)NC(=O)[C@H](CC(C)C)NC(=O)[C@H](CC(C)C)NC(=O)OCc1ccccc1 | DD2 | – | – | blood stage | EC50 | 69 nM
CCCCCCNC[C@@H](O)c1cc(Cl)cc2c1-c1ccc(Cl)cc1C2 | W2 | – | 48 h | drug-resistant strain, blood stage | IC50 | 6.5 nM
COc1ccccc1C(=O)/C=C/c1cn(Cc2cn(-c3ccnc4cc(Cl)ccc34)nn2)c2ccccc12 | 3D7 | 10 µM | – | blood stage | inhibition | > 50%
O=C1C(NCCc2c[nH]c3ccccc23)=CC2=NCCc3c[nH]c1c32 | 3D7 | – | – | blood stage | IC50 | 160 nM
COCC(=O)N1CCC[C@H](C(=O)NCc2nc(-c3ccc(C#N)cc3)cs2)C1 | DD2 | – | – | blood stage | EC50 | 18 nM
O=Cc1cn(Cc2cn(-c3ccnc4cc(Cl)ccc34)nn2)c2ccccc12 | 3D7 | 5 µM | – | blood stage | inhibition | -4.99%
C[C@@H]1CC[C@H]2[C@@H](C)C(=O)O[C@@H]3O[C@@]4(C)CC[C@@H]1[C@]32OO4 | – | – | 72 h | – | EC50 | 14 nM
O=C1C=C2NCCc3c[nH]c(c32)C1=O | 3D7 | – | – | blood stage | IC50 | 29600 nM
COCC(=O)N1CCC[C@H](C(=O)NCc2nc(-c3ccccc3)cs2)C1 | DD2 | – | – | blood stage | EC50 | 69 nM
CCCCCCCNCC(O)c1cc(Cl)cc2c1-c1ccc(Cl)cc1C2 (racemic) | W2 | – | 48 h | drug-resistant strain, blood stage | IC50 | 18.6 nM
Cn1cc2c3c1C(=O)C(N)=CC3=[N+](C)CC2 | 3D7 | – | – | blood stage | IC50 | 1140 nM
O[C@H](CN1CCN(C(c2ccccc2)c2ccccc2)CC1)c1cc(Cl)cc2c1-c1ccc(Cl)cc1C2 | W2 | – | 48 h | drug-resistant strain, blood stage | IC50 | 70.2 nM
Cn1cc2c3c1C(=O)C(N)=CC3=NCC2 | DD2 | – | – | blood stage | IC50 | 3550 nM
O[C@H](CN[C@H](COCC1CC1)Cc1ccccc1)c1cc(Cl)cc2c1-c1ccc(Cl)cc1C2 | W2 | – | 48 h | drug-resistant strain, blood stage | IC50 | 2.8 nM
C[C@@H]1CC[C@H]2[C@@H](C)C(=O)O[C@@H]3O[C@@]4(C)CC[C@@H]1[C@]32OO4 | DD2 | – | – | drug-resistant strain, blood stage | IC50 | 76 nM
C[N+]1=C2C=C(NCCc3ccc(O)cc3)C(=O)c3[nH]cc(c32)CC1 | DD2 | – | – | blood stage | IC50 | 28.3 nM
O[C@H](CNCCN1CCN(C(c2ccccc2)c2ccccc2)CC1)c1cc(Cl)cc2c1-c1ccc(Cl)cc1C2 | W2 | – | 48 h | drug-resistant strain, blood stage | IC50 | 13 nM
